Screening results (PubChem BioAssay)
IDH1 R132H inh: inhibitors of IDH1 R132H reductase, primary screen, biochemical, plate reader, single point; Isocitrate dehydrogenase [NADP] cytoplasmic (Homo sapiens), O75874; diaphorase/resazurin fluorescence, 60 min; inhibition, % at 10 µM; 70,000 compounds, 0.18% hits; in the data active = inhibition above about 34%; inconclusive = no clear call, values can overlap the other calls; inactive = below about 11%;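 also: 0% = DMSO and 100% = no enzyme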
Target sequence (O75874 whole entry R132H): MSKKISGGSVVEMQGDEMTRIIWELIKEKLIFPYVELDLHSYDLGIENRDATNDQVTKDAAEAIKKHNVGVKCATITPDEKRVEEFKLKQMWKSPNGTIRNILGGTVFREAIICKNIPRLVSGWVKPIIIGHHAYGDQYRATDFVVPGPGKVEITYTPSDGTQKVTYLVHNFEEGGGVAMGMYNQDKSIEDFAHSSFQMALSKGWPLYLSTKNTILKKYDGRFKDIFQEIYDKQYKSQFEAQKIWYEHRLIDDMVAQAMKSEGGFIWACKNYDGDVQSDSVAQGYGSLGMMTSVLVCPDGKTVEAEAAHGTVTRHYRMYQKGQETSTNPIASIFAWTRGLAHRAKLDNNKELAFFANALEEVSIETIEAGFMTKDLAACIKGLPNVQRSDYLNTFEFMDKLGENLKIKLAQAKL
T cruzi growth-1: T. cruzi intracellular proliferation inhibitors, primary screen, cell-based, beta-gal Tulahuen parasites, NIH3T3 host, luminescence. T. cruzi beta-gal in NIH3T3, GalScreen luminescence, 90 h. inhibition, % at 8.34 µM. 77,000 compounds, 5.9% hits;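 active = mean inhibition above about 93%, with at least 55% of replicates each passing it, limit read from the data, passing the limit was not always enough; inconclusive = only one of those two conditions holds; inactive = neither condition holds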
KDM4C inh: inhibitors of GASC-1 (KDM4C) histone demethylase, primary screen, biochemical, single concentration HTS; GST-KDM4C 2-372, H3K9me3 peptide, LANCE TR-FRET; inhibition, % at 12.5 µM; 96,000 compounds, 0.15% hits; AID 720574, 2013;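 active = mean replicate inhibition above about 25%, with at least 55% of replicates also reaching it, limit read from the data, passing the limit was not always enough; inconclusive = only one of those two conditions met; inactive = neither condition met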
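System – N-terminal GST-fused human GASC-1 (KDM4C) fragment, residues 2-372 · Input – enzyme final amount 10 nM · Technique – LANCE TR-FRET, Eu antibody, ULight-streptavidin, EDTA, ex 340 nm, em 618/671 nm · Medium – HEPES buffer, pH 7.5, plus ascorbate · Incubation – enzyme reaction 30 min, then detection 60 min, both room temperature · Reagent – H3K9me3 peptide with Fe(II)/2OG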
T cruzi growth-2: T. cruzi intracellular proliferation inhibitors, confirmation, cell-based, NIH3T3 host, beta-gal parasite, luminescence, cherry-pick | shares compounds with T cruzi growth-1 | T. cruzi beta-gal in NIH3T3, GalScreen luminescence, 90 h | inhibition, % at 8.35 µM | 5,600 compounds, 72% hits;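 active = mean replicate inhibition above about 95% and at least 55% of replicates individually reaching it, limit read from the data; inconclusive = only one of the two criteria is met; inactive = neither criterion is met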
T cruzi growth-3: inhibitors of intracellular T. cruzi replication, confirmation, NIH3T3 host cells, beta-gal parasites, cherry-pick, set 2. shares compounds with T cruzi growth-1. T. cruzi beta-gal in NIH3T3, GalScreen luminescence, 90 h. inhibition, % at 2.09 µM. 5,600 compounds, 21% hits;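 active = mean inhibition above about 95%, with at least 55% of replicates also reaching it, limit read from the data; inconclusive = meets just one of the two conditions; inactive = meets neither condition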;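 also: plate controls were neutral control median for no effect and positive control median for full effect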
NIH3T3 tox: cytotoxicity in mouse NIH/3T3 fibroblasts, confirmation, cytotoxicity control for T. cruzi proliferation inhibitor project, cell-based, cherry-pick, single point; shares compounds with T cruzi growth-1; NIH/3T3 viability, CellTiter-Glo ATP luminescence, 90 h; cytotoxicity (signal decrease), % at 8.35 µM; 5,600 compounds, 14% hits; AID 651742, 2012;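 active = mean signal decrease across replicates above about 35% based on untreated-well scatter, with enough replicates individually passing, limit read from the data; inconclusive = no rule stated though some were filed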;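 also: 0% = median of neutral control wells and 100% = median of positive control wells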
3T3 cytotox 2: NIH/3T3 fibroblast cytotoxicity, confirmation, cytotoxicity control, cell-based, cherry-pick, single point, set 2; 5,600 compounds, 56% hits; shares compounds with T cruzi growth-1; NIH/3T3 viability, CellTiter-Glo ATP luminescence, 90 h; inhibition, % at 24.9 µM;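 active = mean loss of cell viability signal at or above a set limit, and enough replicates individually reaching it; inconclusive = meets only the mean limit or only the replicate share; inactive = meets neither condition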;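 also: 0% = median of neutral control wells and 100% = median of positive control wells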
* marks the source's active call; other numbers are inactive results. Many of the other results were omitted from the sample, so hits are more common in it than they were.

Results for O=C1c2cccc3cccc(c23)C(=O)N1CCCSc1n[nH]c(-c2ccc(F)cc2)n1 ?
IDH1 R132H inh: 0

What do the screens show for `Cc1c(Cl)c(C(F)(F)F)nn1CCCNC(=O)Nc1cccc([N+](=O)[O-])c1`?
IDH1 R132H inh: 0

How did COc1ccc(-c2ccc3c(c2)[C@@H]2[C@@H](CCN2C(=O)NC(C)C)[C@H](CO)N3C)cc1 do in these assays?
T cruzi growth-1: 29; KDM4C inh: 2

How did Cc1ccc([N+](=O)[O-])cc1N(CC(=O)Nc1cccc(C)c1C)S(C)(=O)=O do in these assays?
IDH1 R132H inh: 0

What do the screens show for `COc1ccc(CN(C)C[C@@H]2OCCCC[C@@H](C)Oc3ccc(NC(=O)Nc4ccc(F)cc4)cc3C(=O)N([C@H](C)CO)C[C@H]2C)cc1`?
T cruzi growth-1: inconclusive; KDM4C inh: 1; T cruzi growth-2: 97*; T cruzi growth-3: 111*; NIH3T3 tox: 26; 3T3 cytotox 2: 105*

Results for Cc1ccc(NC(=O)CCC(=O)c2ccc(Oc3ccccc3)cc2)cc1 ?
IDH1 R132H inh: 0

Results for C/C=C/c1ccc([C@H]2[C@@H](C#N)N(c3nc(CC)cs3)[C@H]2CO)cc1 ?
T cruzi growth-1: 109*; KDM4C inh: -2; T cruzi growth-2: 103*; T cruzi growth-3: 111*; NIH3T3 tox: 19; 3T3 cytotox 2: inconclusive

What do the screens show for `Cc1cc(C)nc(NS(=O)(=O)c2ccc(Nc3nc(-c4ccc(F)cc4)cs3)cc2)n1`?
IDH1 R132H inh: 0

What do the screens show for `O=C(C[C@H]1CC[C@H]2[C@@H](COC[C@@H](O)CN2S(=O)(=O)c2cccc(Cl)c2)O1)Nc1ccc(-c2ccccc2)cc1`?
T cruzi growth-1: 109*; KDM4C inh: -7; T cruzi growth-2: 107*; T cruzi growth-3: 108*; NIH3T3 tox: 11; 3T3 cytotox 2: 92*

How did CCS(=O)(=O)N1CCCCN2[C@@H](CO)[C@@H](c3ccc(-c4ccccc4C)cc3)[C@@H]2C1 do in these assays?
T cruzi growth-1: inconclusive; KDM4C inh: -2; T cruzi growth-2: 97*; T cruzi growth-3: -2; NIH3T3 tox: inconclusive; 3T3 cytotox 2: 79*

Results for CS(=O)(=O)N(CC(=O)Nc1cc(Cl)ccc1Cl)c1cccc([N+](=O)[O-])c1 ?
IDH1 R132H inh: 0

How did C[C@@H]1CN([C@@H](C)CO)S(=O)(=O)c2ccc(-c3cncnc3)cc2O[C@@H]1CN(C)Cc1ccc(Oc2ccccc2)cc1 do in these assays?
IDH1 R132H inh: 0; KDM4C inh: 0

What do the screens show for `CC[C@H]1C(=O)CC2C3CCC4C[C@@H](O)[C@]5(O)C[C@]4(CO5)C3CC[C@@]21C` (some centres undefined)?
IDH1 R132H inh: 1

What do the screens show for `Cc1c(Cl)cccc1NC(=O)CN(c1ccccc1)S(C)(=O)=O`?
IDH1 R132H inh: 0

How did COCC#Cc1ccc([C@H]2[C@@H](CO)N3CCCCN(S(=O)(=O)c4cccc(OC)c4)C[C@H]23)cc1 do in these assays?
T cruzi growth-1: 92; KDM4C inh: -1

What do the screens show for `COc1ccc(NC(=O)Nc2ccc3c(c2)C(=O)N([C@H](C)CO)C[C@H](C)[C@H](CN(C)C(=O)Nc2ccc(C(F)(F)F)cc2)OCCCC[C@H](C)O3)cc1`?
IDH1 R132H inh: -1; T cruzi growth-1: inconclusive; KDM4C inh: 0; T cruzi growth-2: 109*; T cruzi growth-3: 99*; NIH3T3 tox: 5; 3T3 cytotox 2: 7

How did Cc1ccc(C)c(NC(=O)CC2C(=O)N(c3ccccc3)C(=S)N2Cc2ccco2)c1 (centres undefined) do in these assays?
IDH1 R132H inh: 0

What do the screens show for `O=C(CN1CCOCC1)N1CCCCN2[C@H](CO)[C@@H](c3ccc(C#Cc4ccccc4)cc3)[C@@H]2C1`?
T cruzi growth-1: 64; KDM4C inh: 0

What do the screens show for `CO[C@H]1CN(C)C(=O)c2cc(NC(=O)C3CCC3)ccc2OC[C@H](C)N(Cc2cccnc2)C[C@@H]1C`?
IDH1 R132H inh: 0; T cruzi growth-1: 87; KDM4C inh: -1

Results for C[C@@H]1CN([C@@H](C)CO)C(=O)c2cc(NC(=O)c3ccccc3)ccc2O[C@@H](C)CCCCO[C@H]1CN(C)C(=O)Nc1cccc2ccccc12 ?
IDH1 R132H inh: 2; T cruzi growth-1: 79; KDM4C inh: -2

Results for Cc1cccc(S(=O)(=O)N2CCCCN3[C@H](CO)[C@@H](c4ccc(C#CC(C)C)cc4)[C@H]3C2)c1 ?
T cruzi growth-1: inconclusive; KDM4C inh: 0; T cruzi growth-2: 102*; T cruzi growth-3: inconclusive; NIH3T3 tox: 27; 3T3 cytotox 2: 103*

Results for C[C@H]1CN([C@@H](C)CO)C(=O)c2cc(/C=C/c3ccccc3)cnc2O[C@H]1CN(C)S(=O)(=O)c1ccccc1F ?
IDH1 R132H inh: 0; T cruzi growth-1: 41; KDM4C inh: -2

How did C[C@H]1CN([C@@H](C)CO)C(=O)CCCn2cc(nn2)CO[C@@H]1CN(C)C(=O)Nc1cccc(C(F)(F)F)c1 do in these assays?
IDH1 R132H inh: 5; T cruzi growth-1: 28; KDM4C inh: 8

How did C[C@@H]1CN([C@H](C)CO)S(=O)(=O)c2ccc(C#Cc3ccccc3)cc2O[C@@H]1CN(C)S(=O)(=O)c1ccccc1F do in these assays?
IDH1 R132H inh: 0; T cruzi growth-1: 122*; KDM4C inh: -2; T cruzi growth-2: 105*; T cruzi growth-3: 106*; NIH3T3 tox: 25; 3T3 cytotox 2: 52*

How did COc1ccc(/C=C/c2cc(OC)cc3c2CCC(C)(C)O3)cc1 do in these assays?
IDH1 R132H inh: 2

How did CC(C)(C)Sc1nc2ccccc2[nH]c1=S do in these assays?
IDH1 R132H inh: 14

What do the screens show for `C[C@H](CO)N1C[C@H](C)[C@@H](CN(C)C(=O)C2CCCCC2)Oc2ncc(C#Cc3cccc(F)c3)cc2C1=O`?
T cruzi growth-1: 117*; KDM4C inh: -1; T cruzi growth-2: 104*; T cruzi growth-3: 64; NIH3T3 tox: 9; 3T3 cytotox 2: 77*

Results for CS(=O)(=O)N(CC(=O)Nc1ccc(Cl)c(C(F)(F)F)c1)c1cccc(Br)c1 ?
IDH1 R132H inh: 0
